According to ChEMBL document CHEMBL1154609, “Synthesis and antibacterial activity of isothiazolyl oxazolidinones and analogous 3(2H)-isothiazolones” (Eur J Med Chem, 2010):
≈ marks a conversion by molar mass, not a printed value.

Assays:
Staphylococcus aureus [1] = assay: Antibacterial activity against Staphylococcus aureus ATCC 29737 after 18 hrs by agar dilution method; format: functional; settings: ATCC 29737, 18 h
Summary of the method: (§1)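 Agar dilution on Mueller Hinton agar; inoculum about 10^6 CFU/mL applied to plates with twofold serial dilutions of compound in distilled water, 0.01 to 100 μg/mL; 37 °C, 18 h. DMSO-supplemented medium at matching dilution run as solvent control. MIC = lowest concentration giving no visible growth on the plate.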

[2] = test system: Staphylococcus epidermidis; assay: Antibacterial activity against Staphylococcus epidermidis ATCC 12229 after 18 hrs by agar dilution method; format: functional; settings: ATCC 12229, 18 h; summary of the method: as §1
Escherichia coli = assay: Antibacterial activity against Escherichia coli ATCC 8739 after 18 hrs by agar dilution method; format: functional; settings: ATCC 8739, 18 h; summary of the method: as §1
Salmonella typhimurium = assay: Antibacterial activity against Salmonella Typhimurium ATCC 1639 after 18 hrs by agar dilution method; format: functional, Salmonella enterica subsp. enterica serovar Typhimurium; settings: Salmonella enterica, ATCC 1639, 18 h; summary of the method: as §1
Pseudomonas aeruginosa = assay: Antibacterial activity against Pseudomonas aeruginosa ATCC 9027 after 18 hrs by agar dilution method; settings: ATCC 9027, 18 h
Staphylococcus aureus [3] = assay: Antibacterial activity against methicillin-resistant Staphylococcus aureus isolate 2 after 18 hrs by agar dilution method; format: functional; settings: isolate 2, 18 h
Summary of the method: (§2)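 Agar dilution on Mueller Hinton agar. Inoculum about 10^6 CFU/mL applied to plates holding two-fold serial dilutions of compound in distilled water, 0.01 to 100 μg/mL. Incubated 37 °C for 18 h. DMSO solvent control included. MIC taken as the lowest concentration giving no visible growth on the plate.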

Staphylococcus aureus [4] = assay: Antibacterial activity against methicillin-resistant Staphylococcus aureus isolate 1 after 18 hrs by agar dilution method; format: functional; settings: isolate 1, 18 h; summary of the method: as §2
[5] = Cytotoxicity against mouse NIH/3T3 cells after 24 hrs by MTT assay; format: cell-based; settings: NIH3T3, 24 h
Summary of the method: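 NIH/3T3 normal mouse fibroblasts exposed to compounds for 24 h; viability read by MTT colorimetric assay.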

Row | SMILES | MIC (Staphylococcus aureus [1]) [µg/mL] | MIC [2] [µg/mL] | MIC (Escherichia coli) [µg/mL] | MIC (Salmonella typhimurium) [µg/mL] | MIC (Pseudomonas aeruginosa) [µg/mL] | MIC (Staphylococcus aureus [3]) [µg/mL] | MIC (Staphylococcus aureus [4]) [µg/mL] | IC50 [5] [µg/mL]
1 | O=C1OC(Cn2sccc2=O)CN1c1cccc(Cl)c1 (configuration not stated) | 12.5 (≈ 40.2 µM) | 12.5 (≈ 40.2 µM) | 12.5 (≈ 40.2 µM) | 12.5 (≈ 40.2 µM) | 12.5 (≈ 40.2 µM) |  |  | 
2 | O=c1ccsn1-c1ccccc1 | 3.25 (≈ 18.3 µM) | 3.25 (≈ 18.3 µM) | 12.5 (≈ 70.5 µM) | 25 (≈ 141 µM) | 12.5 (≈ 70.5 µM) |  |  | 
3 | O=c1cc(Cl)sn1-c1ccc(Cl)cc1 | 0.1 (≈ 0.406 µM) | 0.1 (≈ 0.406 µM) | 0.3 (≈ 1.22 µM) | 0.3 (≈ 1.22 µM) | 0.6 (≈ 2.44 µM) |  |  | 
4 | O=c1ccsn1-c1ccc(C(F)(F)F)cc1 | 25 (≈ 102 µM) | 0.25 (≈ 1.02 µM) | 25 (≈ 102 µM) | 25 (≈ 102 µM) | 25 (≈ 102 µM) |  |  | 
5 | O=C(O)c1cn(C2CC2)c2cc(N3CCNCC3)c(F)cc2c1=O [CIPROFLOXACIN] | 0.5 (≈ 1.51 µM) | 1 (≈ 3.02 µM) |  | 0.01 (≈ 0.0302 µM) | 0.01 (≈ 0.0302 µM) |  |  | 
6 | COc1ccc(-n2sccc2=O)cc1 | 10 (≈ 48.2 µM) | 3 (≈ 14.5 µM) | 25 (≈ 121 µM) | 12.5 (≈ 60.3 µM) | 25 (≈ 121 µM) |  |  | 
7 | Cc1ccc(N2CC(Cn3sccc3=O)OC2=O)cc1 (configuration not stated) | 25 (≈ 86.1 µM) | 25 (≈ 86.1 µM) | 25 (≈ 86.1 µM) | 25 (≈ 86.1 µM) | 25 (≈ 86.1 µM) |  |  | 
8 | O=C1OC(Cn2sccc2=O)CN1c1ccc(C(F)(F)F)cc1 (configuration not stated) | 50 (≈ 145 µM) | 100 (≈ 290 µM) | 100 (≈ 290 µM) | 100 (≈ 290 µM) | 100 (≈ 290 µM) |  |  | 
9 | O=c1cc(Cl)sn1-c1cccc(Cl)c1 | 6 (≈ 24.4 µM) | 10 (≈ 40.6 µM) | 12.5 (≈ 50.8 µM) | 12.5 (≈ 50.8 µM) | 12.5 (≈ 50.8 µM) |  |  | 
10 | O=C1OC(Cn2sccc2=O)CN1c1ccc(N2CCOCC2)c(F)c1 (configuration not stated) | 6 (≈ 15.8 µM) | 12.5 (≈ 32.9 µM) | 25 (≈ 65.9 µM) | 12.5 (≈ 32.9 µM) | 12.5 (≈ 32.9 µM) |  |  | 
11 | CC(=O)c1ccc(-n2sc(Cl)cc2=O)cc1 | 12.5 (≈ 49.3 µM) | 12.5 (≈ 49.3 µM) | 12.5 (≈ 49.3 µM) | 25 (≈ 98.5 µM) | 12.5 (≈ 49.3 µM) |  |  | 
12 | O=c1ccsn1-c1ccc(F)cc1 | 1.5 (≈ 7.68 µM) | 3 (≈ 15.4 µM) | 6 (≈ 30.7 µM) | 12.5 (≈ 64 µM) | 12.5 (≈ 64 µM) |  |  | 
13 | O=c1ccsn1-c1cccc(F)c1 | 6 (≈ 30.7 µM) | 3.25 (≈ 16.6 µM) | 12.5 (≈ 64 µM) | 12.5 (≈ 64 µM) | 12.5 (≈ 64 µM) |  |  | 
14 | O=C1OC(Cn2sccc2=O)CN1c1ccc(Cl)cc1 (configuration not stated) | 1.5 (≈ 4.83 µM) | 1.5 (≈ 4.83 µM) | 12.5 (≈ 40.2 µM) | 12.5 (≈ 40.2 µM) | 25 (≈ 80.4 µM) | 12.5 (≈ 40.2 µM) | 12.5 (≈ 40.2 µM) | 194 (≈ 624 µM)
15 | O=c1cc(Cl)sn1-c1ccc(C(F)(F)F)cc1 | 5 (≈ 17.9 µM) | 5 (≈ 17.9 µM) | 25 (≈ 89.4 µM) | 12.5 (≈ 44.7 µM) | 0.1 (≈ 0.358 µM) |  |  | 
16 | CC(=O)c1ccc(-n2sccc2=O)cc1 | 12.5 (≈ 57 µM) | 12.5 (≈ 57 µM) | 12.5 (≈ 57 µM) | 12.5 (≈ 57 µM) | 12.5 (≈ 57 µM) |  |  | 
17 | O=c1cc(Cl)sn1-c1ccc(F)cc1 | 3 (≈ 13.1 µM) | 3 (≈ 13.1 µM) | 6 (≈ 26.1 µM) | 6 (≈ 26.1 µM) | 12.5 (≈ 54.4 µM) |  |  | 
18 | CC(=O)c1ccc(N2CC(Cn3sccc3=O)OC2=O)cc1 (configuration not stated) | 12.5 (≈ 39.3 µM) | 25 (≈ 78.5 µM) | 50 (≈ 157 µM) | 50 (≈ 157 µM) | 100 (≈ 314 µM) |  |  | 

Row | SMILES | MIC (Staphylococcus aureus [1]) [µg/mL] | MIC [2] [µg/mL] | MIC (Escherichia coli) [µg/mL] | MIC (Salmonella typhimurium) [µg/mL] | MIC (Pseudomonas aeruginosa) [µg/mL] | MIC (Staphylococcus aureus [3]) [µg/mL] | MIC (Staphylococcus aureus [4]) [µg/mL] | IC50 [5] [µg/mL]
19 | O=c1cc(Cl)sn1Cc1ccccc1 | 0.5 (≈ 2.22 µM) | 0.5 (≈ 2.22 µM) | 0.5 (≈ 2.22 µM) | 12.5 (≈ 55.4 µM) | 25 (≈ 111 µM) |  |  | 
20 | O=c1ccsn1-c1ccc(Cl)cc1 | 3 (≈ 14.2 µM) | 1.5 (≈ 7.09 µM) | 10 (≈ 47.2 µM) | 10 (≈ 47.2 µM) | 10 (≈ 47.2 µM) |  |  | 
21 | O=c1ccsn1Cc1ccccc1 | 12.5 (≈ 65.4 µM) | 6 (≈ 31.4 µM) | 12.5 (≈ 65.4 µM) | 12.5 (≈ 65.4 µM) | 12.5 (≈ 65.4 µM) |  |  | 
22 | O=C1OC(Cn2sccc2=O)CN1c1cccc(F)c1 (configuration not stated) | 50 (≈ 170 µM) | 100 (≈ 340 µM) | 100 (≈ 340 µM) | 100 (≈ 340 µM) | 100 (≈ 340 µM) |  |  | 
23 | O=c1cc(Cl)sn1-c1ccc(N2CCOCC2)c(F)c1 | 10 (≈ 31.8 µM) | 10 (≈ 31.8 µM) | 25 (≈ 79.4 µM) | 25 (≈ 79.4 µM) | 12.5 (≈ 39.7 µM) |  |  | 
24 | O=C1OC(Cn2sccc2=O)CN1c1ccccc1 (configuration not stated) | 0.75 (≈ 2.71 µM) | 0.75 (≈ 2.71 µM) | 0.01 (≈ 0.0362 µM) | 0.01 (≈ 0.0362 µM) | 0.01 (≈ 0.0362 µM) | 10 (≈ 36.2 µM) | 6 (≈ 21.7 µM) | 162 (≈ 586 µM)
25 | O=c1cc(Cl)sn1-c1ccccc1 | 50 (≈ 236 µM) | 0.3 (≈ 1.42 µM) | 0.6 (≈ 2.83 µM) | 0.3 (≈ 1.42 µM) | 1.25 (≈ 5.91 µM) |  |  | 
26 | Cc1ccc(-n2sc(Cl)cc2=O)cc1 | 5 (≈ 22.2 µM) | 0.5 (≈ 2.22 µM) | 5 (≈ 22.2 µM) | 5 (≈ 22.2 µM) | 0.01 (≈ 0.0443 µM) |  |  | 
27 | O=c1ccsn1-c1ccc(N2CCOCC2)c(F)c1 | 12.5 (≈ 44.6 µM) | 10 (≈ 35.7 µM) | 25 (≈ 89.2 µM) | 25 (≈ 89.2 µM) | 25 (≈ 89.2 µM) |  |  | 
28 | CC(=O)NC[C@H]1CN(c2ccc(N3CCOCC3)c(F)c2)C(=O)O1 [LINEZOLID] |  | 0.03 (≈ 0.0889 µM) | > 100 | > 100 | > 100 |  | 2 (≈ 5.93 µM) | 465 (≈ 1380 µM)
29 | O=C1OC(Cn2sccc2=O)CN1Cc1ccccc1 (configuration not stated) | 0.5 (≈ 1.72 µM) | 0.5 (≈ 1.72 µM) | 12.5 (≈ 43.1 µM) | 12.5 (≈ 43.1 µM) | 12.5 (≈ 43.1 µM) | 12.5 (≈ 43.1 µM) | 8 (≈ 27.6 µM) | 273 (≈ 940 µM)
30 | Cc1ccc(-n2sccc2=O)cc1 | 25 (≈ 131 µM) | 2 (≈ 10.5 µM) | 25 (≈ 131 µM) | 25 (≈ 131 µM) | 25 (≈ 131 µM) |  |  | 
31 | O=c1ccsn1-c1cccc(Cl)c1 | 10 (≈ 47.2 µM) | 12.5 (≈ 59.1 µM) | 25 (≈ 118 µM) | 25 (≈ 118 µM) | 25 (≈ 118 µM) |  |  | 
32 | CN[C@H](CC(C)C)C(=O)N[C@H]1C(=O)N[C@@H](CC(N)=O)C(=O)N[C@H]2C(=O)N[C@H]3C(=O)N[C@H](C(=O)N[C@H](C(=O)O)c4cc(O)cc(O)c4-c4cc3ccc4O)[C@H](O)c3ccc(c(Cl)c3)Oc3cc2cc(c3O[C@@H]2O[C@H](CO)[C@@H](O)[C@H](O)[C@H]2O[C@H]2C[C@](C)(N)[C@H](O)[C@H](C)O2)Oc2ccc(cc2Cl)[C@H]1O [VANCOMYCIN] | 0.75 (≈ 0.518 µM) | 0.75 (≈ 0.518 µM) | > 100 | > 100 | > 100 |  |  | 
33 | O=C1OC(Cn2sccc2=O)CN1c1ccc(F)cc1 (configuration not stated) | 0.75 (≈ 2.55 µM) | 1.5 (≈ 5.1 µM) | 0.75 (≈ 2.55 µM) | 0.75 (≈ 2.55 µM) | 0.75 (≈ 2.55 µM) | 12.5 (≈ 42.5 µM) | 10 (≈ 34 µM) | 174 (≈ 591 µM)
34 | COc1ccc(-n2sc(Cl)cc2=O)cc1 | 1.5 (≈ 6.21 µM) | 0.25 (≈ 1.03 µM) | 1.5 (≈ 6.21 µM) | 1.5 (≈ 6.21 µM) | 0.01 (≈ 0.0414 µM) |  |  | 
35 | COc1ccc(N2CC(Cn3sccc3=O)OC2=O)cc1 (configuration not stated) | 50 (≈ 163 µM) | 50 (≈ 163 µM) | 100 (≈ 326 µM) | 100 (≈ 326 µM) | 100 (≈ 326 µM) |  |  | 
